According to publication PMC6085501 (EBioMedicine, 2018):
One block for each molecule: values may come before it.

Tests used:
[1] = target: Glucose regulated protein 78 kDa (GRP78), recombinant protein immobilised for SPR (UniProt P11021); assay: SPR
[2] = tested on: human HBT 3477 breast cancer; settings: 250 μg/mouse, nude mice; cited from earlier work
HUVECs = assay: Cell Death Detection ELISA; assay type: cell-based, human; settings: 100 μM, 24 h
Procedure, shortened: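 HUVECs (passages 5–10) seeded at 1–1.5 × 10^4 cells/well and pre-starved 3 h in 2% FBS medium. Co-treated with 100 μM test peptide plus 15 ng/ml VEGF for 24 h. Apoptosis read as cytoplasmic histone-associated DNA fragments by photometric ELISA at 405 nm. Fold change taken against VEGF-only cells set as 1. Mean ± SEM, at least three independent experiments, ANOVA.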

Cell-surface GRP78 = settings: ISM protein as ligand of cell-surface GRP78; cited from earlier work

Sequence of UniProt P11021 (P11021 19-654): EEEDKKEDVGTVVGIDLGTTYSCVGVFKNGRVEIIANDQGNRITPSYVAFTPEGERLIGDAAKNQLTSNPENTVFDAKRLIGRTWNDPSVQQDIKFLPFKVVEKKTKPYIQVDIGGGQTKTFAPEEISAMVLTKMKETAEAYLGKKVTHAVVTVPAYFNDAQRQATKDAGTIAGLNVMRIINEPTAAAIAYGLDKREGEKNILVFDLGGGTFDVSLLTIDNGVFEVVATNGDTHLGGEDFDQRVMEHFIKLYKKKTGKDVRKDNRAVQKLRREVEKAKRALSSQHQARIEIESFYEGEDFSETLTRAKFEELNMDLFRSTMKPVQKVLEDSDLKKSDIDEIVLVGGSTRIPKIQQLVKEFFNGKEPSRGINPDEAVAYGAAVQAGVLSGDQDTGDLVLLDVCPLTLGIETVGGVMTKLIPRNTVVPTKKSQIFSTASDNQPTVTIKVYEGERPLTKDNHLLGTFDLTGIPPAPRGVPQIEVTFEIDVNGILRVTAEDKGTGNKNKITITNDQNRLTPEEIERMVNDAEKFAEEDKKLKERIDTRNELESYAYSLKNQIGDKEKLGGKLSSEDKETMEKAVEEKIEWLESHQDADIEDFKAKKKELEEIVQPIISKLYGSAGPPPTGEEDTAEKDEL

Kd [1]: 211 µM
Molecule: BC71, cyclic peptide c[(bA)(k)RKD(2-D-Nal)]

Molecule: cilengitide
suppression of tumor growth as single agent [2]: ineffective

Molecule: cyclo(KRAAF) [GR35]
proapoptotic activity towards HUVECs (in words) (HUVECs): significantly reduced its proapoptotic activity

Molecule: cyclo(KRKDF) [GR16]
apoptosis, relative fold change (HUVECs; HUVECs, Cell Death Detection ELISA, Fig. 1a legend): over 1.4

B1: ISM: secreted proapoptotic protein, high-affinity ligand of cell-surface GRP78 (protein, UniProt B1AKI9 30-464, looked up)
Isthmin-1: ADGPDAAAGNASQAQLQNNLNVGSDTTSETSFSLSKEAPREHLDHQAAHQPFPRPRFRQETGHPSLQRDFPRSFLLDLPNFPDLSKADINGQNPNIQVTIEVVDGPDSEADKDQHPENKPSWSVPSPDWRAWWQRSLSLARANSGDQDYKYDSTSDDSNFLNPPRGWDHTAPGHRTFETKDQPEYDSTDGEGDWSLWSVCSVTCGNGNQKRTRSCGYACTATESRTCDRPNCPGIEDTFRTAATEVSLLAGSEEFNATKLFEVDTDSCERWMSCKSEFLKKYMHKVMNDLPSCPCSYPTEVAYSTADIFDRIKRKDFRWKDASGPKEKLEIYKPTARYCIRSMLSLESTTLAAQHCCYGDNMQLITRGKGAGTPNLISTEFSAELHYKVDVLPWIICKGDWSRYNEARPPNNGQKCTESPSDEDYIKQFQEAREY
Kd (Cell-surface GRP78): 8.6 nM
